Measured values as given in ChEMBL document CHEMBL1121916, “Structure-activity relationships in dihydropteroate synthase inhibition by sulfanilamides. Comparison with the antibacterial activity” (J Med Chem, 1981).

Columns and labels:
Escherichia coli = assay: In vitro inhibition of Escherichia coli (K12J53) growth.
[1] = Inhibition of Escherichia coli (K12J53) Dihydopteroate synthase.
Outline: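 Ammonium sulfate fraction (30–70%) from alumina-disrupted E. coli K12J53 grown on brain-heart infusion agar at 37 °C; it contains both pyrophosphokinase and synthase. Read-out was [14C]dihydropteroate. The 50% inhibitory concentration came from 1/dpm vs. concentration plots, divided by p-aminobenzoate concentration (EII50).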

[2] = PKa value was measured; assay type: physicochemical

CN(c1ccccn1)S(=O)(=O)c1ccc(N)cc1
GII50 (Escherichia coli): 40000 | EII50 [1]: 30

Cc1cc(C)n(C)/c(=N/S(=O)(=O)c2ccc(N)cc2)n1
GII50 (Escherichia coli): 52000 | EII50 [1]: 26

N=C(N)NS(=O)(=O)c1ccc(N)cc1
EII50 [1]: 10.2

Cc1cc(C)nc(NS(=O)(=O)c2ccc(N)cc2)n1 [SULFAMETHAZINE]
pKa [2]: 7.51 | EII50 [1]: 1.92

NC(=O)NS(=O)(=O)c1ccc(N)cc1 [SULFACARBAMIDE]
pKa [2]: 5.42 | EII50 [1]: 8.4

Nc1ccc(S(=O)(=O)NC(=O)c2ccccc2)cc1 [SULFABENZAMIDE]
pKa [2]: 4.57 | EII50 [1]: 5.2

Cc1cc(C)nc(N(C)S(=O)(=O)c2ccc(N)cc2)n1
EII50 [1]: 10.8

Nc1ccc(S(=O)(=O)Nc2ncccn2)cc1
EII50 [1]: 2.56

Nc1ccc(S(=O)(=O)Nc2nccs2)cc1 [SULFATHIAZOLE]
pKa [2]: 7.23 | EII50 [1]: 0.9

Nc1ccc(S(N)(=O)=O)cc1
EII50 [1]: 25

Cn1cccc/c1=N/S(=O)(=O)c1ccc(N)cc1
GII50 (Escherichia coli): 30000 | EII50 [1]: 8

Cn1ccs/c1=N\S(=O)(=O)c1ccc(N)cc1
GII50 (Escherichia coli): > 10000 | EII50 [1]: 13.4

CNS(=O)(=O)c1ccc(N)cc1
pKa [2]: 10.8 | GII50 (Escherichia coli): 60000 | EII50 [1]: 32.4

CN(c1ncccn1)S(=O)(=O)c1ccc(N)cc1
GII50 (Escherichia coli): 10000 | EII50 [1]: 9.2

Cc1nnc(NS(=O)(=O)c2ccc(N)cc2)s1 [SULFAMETHIZOLE]
pKa [2]: 5.22 | EII50 [1]: 0.4

COc1cc(NS(=O)(=O)c2ccc(N)cc2)nc(OC)n1 [SULFADIMETHOXINE]
pKa [2]: 5.98 | EII50 [1]: 0.85

Cn1cccn/c1=N\S(=O)(=O)c1ccc(N)cc1
GII50 (Escherichia coli): > 100000 | EII50 [1]: 31.2

CN(C)S(=O)(=O)c1ccc(N)cc1
GII50 (Escherichia coli): > 35000 | EII50 [1]: 82

N#CNS(=O)(=O)c1ccc(N)cc1
pKa [2]: 2.92 | GII50 (Escherichia coli): > 50000 | EII50 [1]: 8

Nc1ccc(S(=O)(=O)Nc2ccccn2)cc1 [SULFAPYRIDINE]
pKa [2]: 8.56 | EII50 [1]: 4.2

CN(c1nccs1)S(=O)(=O)c1ccc(N)cc1
GII50 (Escherichia coli): > 10000 | EII50 [1]: 35.4

CC(=O)NS(=O)(=O)c1ccc(N)cc1 [SULFACETAMIDE]
pKa [2]: 5.38 | EII50 [1]: 4.44
